procasp3 activ: activators of human procaspase-3 | P42574 | recombinant procaspase-3 D3A, Ac-DEVD-pNA absorbance 405 nm | activation, % at 8.5 µM | hit rate 0.11% among 330,000 | AID 463141;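 active means activation above the mean of all tested compounds plus 3 SD, cut at about 21% in these data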;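 further: 0% = DMSO alone and 100% = DMSO wells spiked with extra 5 µM PC-3 D3A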
Target sequence (P42574 whole entry D9A/D28A/D175A): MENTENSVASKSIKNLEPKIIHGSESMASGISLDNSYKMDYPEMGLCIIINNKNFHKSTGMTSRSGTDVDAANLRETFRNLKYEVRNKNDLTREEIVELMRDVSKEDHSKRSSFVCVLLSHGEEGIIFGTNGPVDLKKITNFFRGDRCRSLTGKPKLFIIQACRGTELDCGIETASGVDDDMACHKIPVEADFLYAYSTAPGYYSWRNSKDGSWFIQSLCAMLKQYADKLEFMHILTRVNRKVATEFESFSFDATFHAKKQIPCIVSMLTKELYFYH
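Technique: 405 nm absorbance of p-nitroaniline, reads at 0 and 120 min; Test system: Procaspase-3 D3A mutant; Incubation: 1 h enzyme-compound preincubation, then 2 h substrate reaction, 25 °C; Repeats: singlicate, each compound tested once; Benchmarks: low control DMSO wells, high control DMSO plus 5 µM PC-3 D3A.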
bovine MsrA act: activates bovine MsrA enzyme; purified bovine MsrA, absorbance read-out; activation, % at 10.6 µM; hit rate 0.3% among 360,000; AID 602163; in the data active means activation above about 7.5%;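 further: 0% = vehicle and 100% = reference activator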
MsrA inhibitor: inhibitors of bovine MsrA; purified bovine MsrA, absorbance read-out; inhibition, % at 15.5 µM; hit rate 0.75% among 360,000;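 further: 0% = vehicle wells with enzyme and 100% = reference inhibitor wells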
proCasp7 act: counter-screen for procaspase-3 activators: activators of human procaspase-7. P55210. hit rate 0.093% among 330,000. activation, % at 8.5 µM. recombinant procaspase-7, Ac-DEVD-pNA absorbance 405 nm; D23A/D198A/D206A triple mutant, cannot self-cleave; scale: DMSO 0, 5 µM enzyme 100;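 active means percent activation above the screen-wide mean plus 3 SD, cut at about 25% in these data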
Target sequence (P55210 whole entry D23A/D198A/D206A): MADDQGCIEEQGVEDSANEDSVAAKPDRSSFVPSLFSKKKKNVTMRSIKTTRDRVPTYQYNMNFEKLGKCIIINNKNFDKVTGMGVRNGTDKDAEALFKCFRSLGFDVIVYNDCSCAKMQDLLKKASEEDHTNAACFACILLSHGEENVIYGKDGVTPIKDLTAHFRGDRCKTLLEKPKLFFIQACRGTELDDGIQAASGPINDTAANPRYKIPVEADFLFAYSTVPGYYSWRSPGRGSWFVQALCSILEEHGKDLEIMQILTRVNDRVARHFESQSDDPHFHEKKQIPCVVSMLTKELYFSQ
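Material: Procaspase-7 triple mutant (PC-7 D3A) | Quantity: 2 µM procaspase-7 mutant as dispensed | Reagent: DEVD-pNA substrate | Times: 1 h preincubation, 2 h reaction | Technique: 405 nm absorbance of p-nitroaniline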
MsrA conf: bovine MsrA inhibition, confirmed. shares compounds with MsrA inhibitor. purified bovine MsrA, absorbance read-out. inhibition, % at 15.5 µM. hit rate 41% among 2,300;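 further: coupled to thioredoxin reductase with NADPH and selenocystamine and DMSO as substrate; 0% = vehicle only and 100% = full effect of reference inhibitor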
* hit, by the source's call; . = no result given. Compounds with a hit are over-represented: about 1.2% of the library has one in this group of screens. Unless noted, no stated cut-off is given here; in the data, active means inhibition above about 4.5%; inactive means the rest.

SMILES | procasp3 activ | bovine MsrA act | MsrA inhibitor | proCasp7 act | MsrA conf
C[C@@H]1CN(c2ccc(N3CCN(C(=O)OC(C)(C)C)C[C@H]3C)cc2C#N)CCN1Cc1ccccc1 | . | . | 0 | . | .
Cc1cccc(N=c2oc3cc(O)ccc3cc2C(N)=O)c1 | -7 | 0 | 8.0* | -4 | 10*
CC(=O)N1CCN(c2ccc(N3CCN(C(C)=O)[C@@H](C)C3)c(C)c2)[C@@H](C)C1 | . | . | 0 | . | .
COC(=O)c1ccc(/C=N/Nc2nc3ccccc3[nH]2)cc1 | -3 | -3 | 2 | 0 | .
CC(C)c1ccc(OCCCN2CCC(C(O)(c3ccccc3)c3ccccc3)CC2)cc1 | . | . | -1 | . | .
CCCCCNc1nc(NCCCO)c(C#N)c2c1CN(C)CC2 | -7 | -3 | 5.0* | -4 | 1
CC1(C)Cc2c(cnn2-c2ccc(F)cc2)C(NC(=O)c2ccc(=O)oc2)C1 (stereo not given) | 0 | -4 | 6.4* | -2 | 5.5*
CC(C)N(C[C@@H]1CSCCS(=O)(=O)N1)C(C)C | . | . | 0 | . | .
CCn1c(C)cc(/C=C2\NC(=O)N(Cc3ccc(Cl)cc3)C2=O)c1C | -4 | -11 | 2 | -1 | .
CCOc1ccc2[nH]c(C(=O)N/N=C/c3cc(OC)c(OC)c(OC)c3)cc2c1 | 4 | -5 | 5.4* | -4 | 4.8*
CCc1ccc(/C=C2\SC(N3CCCC3)=NC2=O)cc1 | 0 | -5 | 4.8* | 7 | 3
CCN(CC)c1ccc(C=Nc2cccc(S(=O)(=O)N3CCOCC3)c2)c(O)c1 | 4 | -5 | 5.8* | 2 | 5.2*
O=C(N/N=C/C(Cl)=C/c1ccc([N+](=O)[O-])cc1)C(=O)Nc1ccc(C(=O)O)cc1 | -7 | -5 | 2 | 7 | .
CC1=N/C(=C\c2ccc3c(c2)OCO3)C(=O)N1c1ccc(C(=O)O)cc1 | -3 | -1 | 5.6* | -3 | 2
COC(=O)[C@]12C[C@H](CC(=O)NCc3cccc4ccccc34)C(=O)N(CCc3ccc(OC)c(OC)c3)C1=C[C@H](C(C)(C)C)O[C@@H]2C | . | . | 0 | . | .
O=C(NN=Cc1ccc(O)cc1O)c1ccccc1NS(=O)(=O)c1cccs1 | -23 | 3 | 3 | -21 | .
COC(=O)C1=C(C)N(Cc2ccccc2C(F)(F)F)C(=NCc2ccc(OC)cc2)NC1c1ccc(C(F)(F)F)cc1 (stereo not given) | . | . | 0 | . | .
Cn1cc(-c2ccccc2C(=O)O)c(=O)c2cc(Cl)ccc21 | 4 | -3 | 4.9* | 0 | 2
CCOC(=O)/C(=C\C=C\c1ccccc1)NC(=O)c1ccccc1 | 13 | -13 | 6.8* | 3 | 6.1*
CC(C)C(=O)Nc1ncc(C(F)(F)F)cc1Cl | -1 | 3 | 3 | -3 | .
O=[N+]([O-])c1cc(-c2ccc(/C=N/n3cnnc3)o2)ccc1Cl | 7 | -2 | 0 | 15 | .
CCCCN1CC(COCc2ccccc2)Oc2cccc(N3CCCCC3)c2S1(=O)=O (stereo not given) | . | . | 1 | . | .
O=C(N=Nc1c(O)[nH]c2ccccc12)c1ccccc1NS(=O)(=O)c1cccs1 | 6 | -11 | 4.8* | 7 | 4
CCC(=O)Nc1ccc(C(=O)N/N=C/c2c(C)[nH]c3ccccc23)cc1 | -4 | -4 | 6.5* | -12 | 4.9*
Cc1cc(O)c(C(C)C)cc1N=Cc1ccc(N(C)C)cc1 | . | -5 | 4.9* | . | 4
SMILES | procasp3 activ | bovine MsrA act | MsrA inhibitor | proCasp7 act | MsrA conf
COc1cccc(/C=N/Nc2nc3ccccc3[nH]2)c1O | -2 | -1 | 5.9* | 7 | 5.2*
CCOC(=O)C1CCN(C(=O)c2c(C)oc3c2C(=O)c2ccccc2C3=O)CC1 | 1 | 2 | 9.3* | 3 | 14*
N#CCCSc1nc(N2CCOCC2)c2c(c1C#N)CCCC2 | 4 | 0 | 18* | 9 | 15*
CC[n+]1c(/C=C(\C)SC)sc2ccccc21 | -5 | 2 | 4 | -22 | .
COc1cc(/C=N/N(C)c2ccccc2)ccc1O | -2 | -1 | 5.3* | -16 | 4
Cn1nnc2sc3c(c2c1=O)CCCC3 | 1 | -1 | 5.0* | 0 | 5.8*
COC(=O)C1=C(C)N(Cc2ccccc2C(F)(F)F)C(=NCc2ccccc2C(F)(F)F)NC1c1ccc(Cl)cc1 (stereo not given) | . | . | -1 | . | .
O=C(Cn1nnc(N2CCCCC2)n1)NN=Cc1ccccc1O | . | . | 1 | . | .
C[n+]1ccccc1/C=C/c1ccc2ncccc2c1 | . | -4 | 6.9* | . | 6.9*
N#Cc1ccc(C(=O)N/N=C/c2cn(CC(=O)O)c3ccccc23)c(F)c1 | -9 | -6 | 6.8* | -12 | 3
O=C(O)CCNC(=O)/C(=C/C=C/c1ccccc1)NC(=O)c1ccccc1 | 6 | -5 | 5.5* | 4 | 3
CC(=O)Nc1ccc(N=C(C2=C(O)c3ccccc3C2=O)c2ccccc2)cc1 | -4 | -7 | 4.7* | 3 | 4
CCCCc1c(-c2ccccc2OC)ncn1Cc1cccc(F)c1F | . | . | 0 | . | .
Cn1c(=O)c(=O)n(C)c2cc(N3CCCCC3)c(NS(=O)(=O)c3ccc([N+](=O)[O-])cc3)cc21 | 2 | -2 | 4.8* | -2 | 2
CCCOC(=O)/C(=C\C=C\c1ccccc1)NC(=O)c1ccccc1 | -3 | -16 | 2 | 5 | .
COc1ccc(-c2nn(CCC(=O)O)cc2/C=C2\SC(N)=NC2=O)cc1OC | 1 | -5 | 5.6* | -6 | 3
COC(=O)c1cc2c(c3c4cc(C)ccc4n(S(=O)(=O)c4cccc(C)c4)c13)C(=O)N(Cc1ccc(N(C)C)cc1)C2 | . | . | 1 | . | .
CC(C)C[C@H]1CN([C@@H](Cc2ccccc2)CN2CCC[C@@H]2CN2C(=O)C(=O)NC[C@@H]2Cc2ccc(O)cc2)C(=O)C(=O)N1CC1CCCCC1 | . | -7 | 4.8* | . | -1
CN(C)c1ccc(N=C/C=C2\N(C)c3ccccc3C2(C)C)cc1 | -15 | -3 | 5.0* | -19 | 2
C=CCNc1cccc2c1S(=O)(=O)N[C@H](CC(C)C)CO2 | . | . | 1 | . | .
O=C(COc1ccccc1F)c1ccc(O)cc1O | 4 | -6 | 7.6* | 5 | 4
COC(=O)CC#C[C@H](C)[C@@H](NS(C)(=O)=O)C(C)(C)COCc1ccccc1 | . | . | 0 | . | .
CN(C)/C=N/c1nc2ncc(-c3ccc(Cl)cc3)c(/N=C/N(C)C)n2n1 | -4 | -8 | 5.2* | -8 | 3
COc1cc(/C=C(/C(=O)c2cccs2)c2nc3ccccc3[nH]2)cc(OC)c1O | -10 | -6 | 5.5* | -5 | 4
COC(=O)c1ccc2nc(C3CCCCC3)c(Cc3ccccc3OC)n2c1 | . | . | 0 | . | .
CCOC(=O)N/N=C/c1ccc(N(CC)CC)cc1O | 4 | -7 | 6.1* | -5 | 6.3*
Cc1ccccc1Nc1n[nH]c(C)c1[N+](=O)[O-] | 4 | -4 | 2 | -6 | .
COC(=O)CNC(=O)c1ccccc1 | -1 | -1 | 0 | -4 | .
CCCCN1CC(COc2ccc(OC)cc2)OCCS1(=O)=O (stereo not given) | . | . | -1 | . | .
CCc1noc(C)c1C(=O)Nc1nc2c(C)cccc2s1 | 1 | -3 | 2 | 5 | .

Screening data as filed in PubChem BioAssay.
